From ChEMBL document CHEMBL2157972, “Selenophene-containing inhibitors of type IIA bacterial topoisomerases” (J Med Chem, 2011)
In brackets after ≈: the same amount, converted by molar mass.

Tests used:
Staphylococcus aureus [1] = test: Antimicrobial activity against fluoroquinolone resistant Staphylococcus aureus; assay type: functional
Method in brief: (§1)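 Read-out is the minimum inhibitory concentration (MIC), reported in μg/mL, from standard antimicrobial susceptibility testing.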

Staphylococcus aureus [2] = test: Antimicrobial activity against fluoroquinolone sensitive Staphylococcus aureus; assay type: functional
Method in brief: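 Standard susceptibility testing. The read-out is the minimum inhibitory concentration, reported in μg/mL.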

[3] = biological target: T1, Voltage-gated inwardly rectifying potassium channel KCNH2 (Homo sapiens, UniProt Q12809)
Staphylococcus aureus [4] = test: Antibacterial activity against methicillin-resistant Staphylococcus aureus ATCC 700699; assay type: functional; method in brief: as §1
[5] = Inhibition of Staphylococcus aureus topoisomerase 4 by decatenation assay
Method in brief: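 Enzyme activity was measured by topoisomerase IV decatenation using S. aureus enzyme. Inhibition is reported as a concentration in μM.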

DNA gyrase = DNA gyrase (Staphylococcus aureus, UniProt P0A0K8+P20831); test: Inhibition of Staphylococcus aureus DNA gyrase by supercoiling assay; assay type: protein-complex assay
[6] = Cytotoxicity against human Hep2 cell line after 72 hrs; assay type: cell-based; details: HEp-2 cells
Method in brief: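 Human laryngeal epidermoid carcinoma Hep2 cells were exposed for 72 h.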

Staphylococcus aureus [7] = test: Antibacterial activity against fluoroquinolone resistant Staphylococcus aureus 5-FQR4M BSA678 expressing GyrA Ser84Leu and Ser85Pro mutant and GrlA Ser80Phe and Glu84Lys mutant; assay type: functional; method in brief: as §1
Staphylococcus aureus [8] = test: Antibacterial activity against fluoroquinolone resistant Staphylococcus aureus 3-FQR3M ATCC 700699 expressing GyrA Ser84Leu mutant and Glu409Lys mutant and GrlA Ser80Phe mutant; assay type: functional; method in brief: as §1
Staphylococcus aureus [9] = test: Antibacterial activity against fluoroquinolone resistant Staphylococcus aureus 1-FQR2M BK2384 expressing GyrA Ser84Leu mutant and GrlA Ser80Phe mutant; assay type: functional; method in brief: as §1
Staphylococcus aureus [10] = test: Antibacterial activity against fluoroquinolone resistant Staphylococcus aureus 4-FQR3M BSA643 expressing GyrA Ser84Leu mutant and GrlA Ser80Tyr and Glu84Gly mutant; assay type: functional; method in brief: as §1
[11] = Cytotoxicity against human HepG2 cell line after 72 hrs; assay type: cell-based; details: HepG2 cells
Staphylococcus aureus [12] = test: Antibacterial activity against methicillin-sensitive Staphylococcus aureus ATCC 29213; assay type: functional; method in brief: as §1
[13] = Cytotoxicity against human HeLa cell line after 72 hrs; assay type: cell-based; details: HeLa cells
[14] = Cytotoxicity against […] CHO cell line after 72 hrs; assay type: cell-based, Cricetulus griseus; details: chinese hamster, CHO cells
Staphylococcus aureus [15] = test: Antibacterial activity against fluoroquinolone resistant Staphylococcus aureus 2-FQR2M NY2746 expressing GyrA Ser84Leu mutant and GrlA Ser80Phe mutant; assay type: functional; method in brief: as §1
hERG (KCNH2) = hERG (KCNH2) (Homo sapiens, UniProt Q12809); test: Inhibition of human ERG expressed in mammalian cells at 10 uM by patch clamp method; assay type: cell-based; details: mammalian cells that express hERG
[16] = biological target: T1, Voltage-gated inwardly rectifying potassium channel KCNH2; test: Inhibition of human ERG expressed in mammalian cells by patch clamp method; assay type: cell-based

Row | Structure (SMILES) | MIC (Staphylococcus aureus [4]) [µg/mL] | IC50 [5] [µM] | IC50 (DNA gyrase) [µM] | CC50 at 72 h [6] [µM] | MIC (Staphylococcus aureus [7]) [µg/mL] | MIC (Staphylococcus aureus [8]) [µg/mL] | MIC (Staphylococcus aureus [9]) [µg/mL] | MIC (Staphylococcus aureus [10]) [µg/mL] | MIC (Staphylococcus aureus [12]) [µg/mL] | MIC (Staphylococcus aureus [15]) [µg/mL] | further results
1 | COc1ccc2ncc(F)c([C@@H](O)CC[C@@H]3CCN(CCSc4cccs4)C[C@@H]3C(=O)O)c2c1 |  |  |  |  |  |  |  |  |  |  | MIC90 (Staphylococcus aureus [1]): 0.5 µg/mL (≈ 0.991 µM); MIC90 (Staphylococcus aureus [2]): 1 µg/mL (≈ 1.98 µM); IC50 [3]: 124 µM
2 | COC(=O)[C@H]1CN(CCSc2ccco2)CC[C@H]1CCC(=O)c1ccnc2ccc(OC)cc12 | > 32 |  |  |  |  |  |  |  |  |  | 
3 | COC(=O)[C@H]1CN(CCSc2cccs2)CC[C@H]1CCC(=O)c1ccnc2ccc(OC)cc12 | > 32 |  |  |  |  |  |  |  |  |  | 
4 | COC(=O)[C@H]1CN(CCSc2sccc2P(=O)(OC(C)C)OC(C)C)CC[C@H]1CCC(=O)c1ccnc2ccc(OC)cc12 | > 32 |  |  |  |  |  |  |  |  |  | 
5 | COC(=O)[C@H]1CN(CCSc2ccc[se]2)CC[C@H]1CCC(=O)c1ccnc2ccc(OC)cc12 | > 32 |  |  |  |  |  |  |  |  |  | 
6 | COC(=O)[C@H]1CN(CCS(=O)(=O)c2ccc[se]2)CC[C@H]1CCC(=O)c1ccnc2ccc(OC)cc12 | > 32 |  |  |  |  |  |  |  |  |  | 
7 | COC(=O)[C@H]1CN(CCSc2ccc(C(F)F)[se]2)CC[C@H]1CCC(=O)c1ccnc2ccc(OC)cc12 | > 32 |  |  |  |  |  |  |  |  |  | 
8 | COC(=O)[C@H]1CN(CCSc2ccc(C#N)[se]2)CC[C@H]1CCC(=O)c1ccnc2ccc(OC)cc12 | > 32 |  |  |  |  |  |  |  |  |  | 
9 | COC(=O)[C@H]1CN(CCC(=O)N2CCCCC2)CC[C@H]1CCC(=O)c1ccnc2ccc(OC)cc12 | > 32 |  |  |  |  |  |  |  |  |  | 
10 | COc1ccc2nccc([C@H](O)CC[C@@H]3CCN(CCSc4ccc[se]4)C[C@@H]3C(=O)O)c2c1 (mixture of isomers) | 0.5 | 69 | 0.7 | > 100 | 2 | 0.5 | 1 | 1 | 0.5 | 1 | CC50 at 72 h [11]: > 100 µM; CC50 at 72 h [13]: > 100 µM; CC50 at 72 h [14]: > 100 µM
11 | COc1ccc2nccc([C@@H](O)CC[C@@H]3CCN(CCSc4ccc[se]4)C[C@@H]3C(=O)O)c2c1 (mixture of isomers) | 0.25 | 64 | 0.4 | > 100 | 1 | 0.25 | 0.25 | 0.5 | 0.25 | 0.5 | CC50 at 72 h [11]: > 100 µM; CC50 at 72 h [13]: > 100 µM; CC50 at 72 h [14]: > 100 µM
12 | COc1ccc2nccc([C@H](O)CC[C@@H]3CCN(CCS(=O)(=O)c4ccc[se]4)C[C@@H]3C(=O)O)c2c1 (mixture of isomers) | > 64 |  |  | > 100 |  |  |  |  | > 64 |  | 
13 | COc1ccc2nccc([C@@H](O)CC[C@@H]3CCN(CCS(=O)(=O)c4ccc[se]4)C[C@@H]3C(=O)O)c2c1 (mixture of isomers) | > 64 |  | > 100 | > 100 |  |  |  |  | > 64 |  | 
14 | COc1ccc2nccc([C@@H](O)CC[C@@H]3CCN(CCSc4ccc(C(F)F)[se]4)C[C@@H]3C(=O)O)c2c1 (mixture of isomers) | 16 |  | 21.2 | 39 |  |  |  |  | 32 |  | 
15 | COc1ccc2nccc([C@H](O)CC[C@@H]3CCN(CCSc4ccc(C=O)[se]4)C[C@@H]3C(=O)O)c2c1 (mixture of isomers) | 16 |  | 8.9 | > 100 |  |  |  |  | 16 |  | 
16 | COc1ccc2nccc([C@H](O)CC[C@@H]3CCN(CCSc4ccc(C#N)[se]4)C[C@@H]3C(=O)O)c2c1 (mixture of isomers) | > 64 |  |  | 65 |  |  |  |  | > 64 |  | 
17 | COc1ccc2nccc([C@@H](O)CC[C@@H]3CCN(CCSc4ccc(C#N)[se]4)C[C@@H]3C(=O)O)c2c1 (mixture of isomers) | 32 |  | 36.6 | 48 |  |  |  |  | 32 |  | 
18 | COc1ccc2nccc(C(O)CC[C@@H]3CCN(CCSc4ccc(C(=O)O)[se]4)C[C@@H]3C(=O)O)c2c1 (mixture of isomers) | > 64 |  | > 100 | > 100 |  |  |  |  | > 64 |  | 
19 | COc1ccc2nccc(C(O)CC[C@@H]3CCN(CCC(=O)N4CCCCC4)C[C@@H]3C(=O)O)c2c1 (mixture of isomers) | 32 |  | 10.6 | > 100 |  |  |  |  | 32 |  | 
20 | COc1ccc2nccc([C@H](O)CC[C@@H]3CCN(CCSc4ccco4)C[C@@H]3C(=O)O)c2c1 (mixture of isomers) | 4 | > 100 | 10.2 | > 100 | 32 | 4 | 8 | 16 | 4 | 8 | inhibition at 10 µM (hERG (KCNH2)): 14%; CC50 at 72 h [11]: > 100 µM; CC50 at 72 h [13]: > 100 µM; CC50 at 72 h [14]: > 100 µM
21 | COc1ccc2nccc([C@@H](O)CC[C@@H]3CCN(CCSc4ccco4)C[C@@H]3C(=O)O)c2c1 (mixture of isomers) | 2 | > 100 | 4.7 | > 100 | 8 | 2 | 4 | 4 | 2 | 2 | inhibition at 10 µM (hERG (KCNH2)): 27%; IC50 [16]: < 30 µM; CC50 at 72 h [11]: > 100 µM; CC50 at 72 h [13]: > 100 µM; CC50 at 72 h [14]: > 100 µM
22 | COc1ccc2nccc([C@H](O)CC[C@@H]3CCN(CCSc4cccs4)C[C@@H]3C(=O)O)c2c1 (mixture of isomers) | 0.5 | 23 | 3.3 | > 100 | 4 | 0.5 | 1 | 1 | 1 | 1 | CC50 at 72 h [11]: > 100 µM; CC50 at 72 h [13]: > 100 µM; CC50 at 72 h [14]: > 100 µM
23 | COc1ccc2nccc([C@@H](O)CC[C@@H]3CCN(CCSc4cccs4)C[C@@H]3C(=O)O)c2c1 (mixture of isomers) | 0.13 | 45 | 1.4 | > 100 | 0.5 | 0.13 | 0.25 | 0.25 | 0.25 | 0.25 | CC50 at 72 h [11]: > 100 µM; MIC90 (Staphylococcus aureus [1]): 0.5 µg/mL; MIC90 (Staphylococcus aureus [2]): 1 µg/mL; CC50 at 72 h [13]: > 100 µM; CC50 at 72 h [14]: > 100 µM
24 | COc1ccc2nccc([C@H](O)CC[C@@H]3CCN(CCSc4sccc4P(=O)(OC(C)C)OC(C)C)C[C@@H]3C(=O)O)c2c1 (mixture of isomers) | > 64 |  |  | 34 |  |  |  |  | > 64 |  | 
25 | COc1ccc2nccc([C@@H](O)CC[C@@H]3CCN(CCSc4sccc4P(=O)(OC(C)C)OC(C)C)C[C@@H]3C(=O)O)c2c1 (mixture of isomers) | > 64 |  | > 100 | > 98 |  |  |  |  | > 64 |  | 
26 | COc1ccc2nccc([C@H](O)CC[C@@H]3CCN(CCSc4sccc4P(=O)(O)O)C[C@@H]3C(=O)O)c2c1 (mixture of isomers) | > 64 |  | > 100 | > 100 |  |  |  |  | > 64 |  | 
27 | COc1ccc2nccc([C@@H](O)CC[C@@H]3CCN(CCSc4sccc4P(=O)(O)O)C[C@@H]3C(=O)O)c2c1 (mixture of isomers) | > 64 |  |  | > 94 |  |  |  |  | > 64 |  | 
28 | O=C(O)c1cn(C2CC2)c2cc(N3CCNCC3)c(F)cc2c1=O [CIPROFLOXACIN] | 64 (≈ 193 µM) | 3 |  | > 100 | 128 (≈ 386 µM) | 64 (≈ 193 µM) | 64 (≈ 193 µM) | 256 (≈ 773 µM) | 0.25 (≈ 0.754 µM) | 256 (≈ 773 µM) | 
29 | CO/N=C1\CN(c2nc3c(cc2F)c(=O)c(C(=O)O)cn3C2CC2)CC1CN (centres undefined) [GEMIFLOXACIN] | 4 (≈ 10.3 µM) | 0.4 |  |  | 64 (≈ 164 µM) | 4 (≈ 10.3 µM) | 1 (≈ 2.57 µM) | 32 (≈ 82.2 µM) | 0.03 (≈ 0.077 µM) | 32 (≈ 82.2 µM) | 
30 | COc1c(N2C[C@@H]3CCCN[C@@H]3C2)c(F)cc2c(=O)c(C(=O)O)cn(C3CC3)c12 [MOXIFLOXACIN] | 4 (≈ 9.96 µM) | 1 |  | > 100 | > 64 | 4 (≈ 9.96 µM) | 1 (≈ 2.49 µM) | 16 (≈ 39.9 µM) | 0.06 (≈ 0.149 µM) | 8 (≈ 19.9 µM) | 
